In ChEMBL document CHEMBL3627702, “Navigating CYP1A Induction and Arylhydrocarbon Receptor Agonism in Drug Discovery. A Case History with S1P1 Agonists” (J Med Chem, 2015):

Tests used:
CYP1A2 [1] = assay: Induction of CYP1A2 mRNA expression in human hepatocytes at 10 uM relative to control; assay type: ADME, cell-based, Hepatocyte; conditions: read-out: FC
CYP1A1 [2] = assay: Induction of CYP1A1 mRNA expression in rat hepatocytes at 10 uM by Taqman analysis relative to control; assay type: ADME, cell-based, Hepatocyte; conditions: read-out: FC
CYP1A2 [3] = assay: Induction of CYP1A2 mRNA expression in rat hepatic microsomes at 30 mg/kg, po QD for 7 days relative to control; assay type: ADME, organism-based, Liver; conditions: read-out: FC
Summary of the method: (§1)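 Male rats dosed orally once daily for 7 days. Hepatic mRNA measured by Taqman and expressed as fold induction versus control animals.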

CYP1A2 [4] = target: T1, CYP1A2 (Homo sapiens, UniProt P05177); assay: Induction of CYP1A2-mediated 7-ethoxyresorufin O-deethylase activity in human hepatocytes at 5 uM after 10 mins by fluorescence assay relative to control; assay type: ADME, cell-based, Hepatocyte; conditions: probe 7-ethoxyresorufin, read-out: FC
T1 sequence (P05177 whole entry): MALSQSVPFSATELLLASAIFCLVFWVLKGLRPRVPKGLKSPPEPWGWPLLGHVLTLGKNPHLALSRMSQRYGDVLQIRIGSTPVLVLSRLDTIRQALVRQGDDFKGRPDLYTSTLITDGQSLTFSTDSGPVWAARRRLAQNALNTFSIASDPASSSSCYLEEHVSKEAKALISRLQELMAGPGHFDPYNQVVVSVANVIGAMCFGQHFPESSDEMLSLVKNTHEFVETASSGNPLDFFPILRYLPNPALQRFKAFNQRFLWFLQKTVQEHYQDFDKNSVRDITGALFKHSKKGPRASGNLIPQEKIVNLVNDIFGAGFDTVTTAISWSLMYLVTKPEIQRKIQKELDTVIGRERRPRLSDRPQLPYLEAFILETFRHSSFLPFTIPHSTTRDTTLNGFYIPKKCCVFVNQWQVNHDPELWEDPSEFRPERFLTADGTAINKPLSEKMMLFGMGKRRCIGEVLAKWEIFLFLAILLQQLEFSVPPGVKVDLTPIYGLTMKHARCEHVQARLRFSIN
Summary of the method: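 Human hepatocytes were treated for 48 h (re-dosed at 24 h), washed, then incubated with 0.5 μM ethoxyresorufin in serum-free medium for 10 min at 37 °C. Resorufin fluorescence read at Ex 530/Em 590 nm. Rate in fluorescence units/min expressed as fold over solvent control.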

CYP1A1 [5] = assay: Induction of CYP1A1 mRNA expression in rat hepatic microsomes at 30 mg/kg, po QD for 7 days relative to control; assay type: ADME, organism-based, Liver; conditions: read-out: FC; summary of the method: as §1
CYP1A2 [6] = assay: Induction of CYP1A2 mRNA expression in rat hepatocytes at 10 uM by Taqman analysis relative to control; assay type: ADME, cell-based, Hepatocyte; conditions: read-out: FC
Rattus norvegicus [7] = assay: Dose normalized AUC in Sprague-Dawley rat at 30 mg/kg, po QD measured on day 1; assay type: ADME, organism-based; conditions: in vivo
Summary of the method: (§2)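 Male CD rats (226−325 g), n = 3, given the compound once daily by oral gavage for 4 days. Vehicle was 1% (w/v) methylcellulose aq suspension at 3−6 mg/mL, dosed at 5 mL/kg (target 15−30 mg/kg). Tail vein blood was taken on days 1 and 4 up to 24 h postdose. Blood was diluted 1:1 with water, extracted by acetonitrile protein precipitation and analysed by LC−MS/MS against calibration standards in diluted blood.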

[8] = AUC in Sprague-Dawley rat at 30 mg/kg, po QD measured on day 4; assay type: ADME, organism-based; conditions: in vivo; summary of the method: as §2
[9] = Oral bioavailability in CD rat at 3 mg/kg; assay type: ADME, organism-based; conditions: in vivo
Summary of the method: (§3)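 Male CD rats cannulated in the femoral and jugular veins, n = 3, crossover design. Day 1: 1 h iv infusion at 1 mg/kg (0.2 mg/mL in ≤5% DMSO/≥95% 10% Kleptose in saline, 5 mL/kg/h). Day 2: oral gavage at 3 mg/kg (0.6 mg/mL in 1% methylcellulose, 5 mL/kg). Blood assayed by LC–MS/MS after acetonitrile precipitation.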

CYP1A2 [10] = assay: Induction of CYP1A2 mRNA expression in Sprague-Dawley rat hepatic microsomes at 30 mg/kg, po QD for 4 days relative to control; assay type: ADME, organism-based, Liver; conditions: read-out: FC
[11] = Cmax in Sprague-Dawley rat at 30 mg/kg, po QD measured on day 4; assay type: ADME, organism-based; parameters: dose 30 mg/kg, route oral; conditions: in vivo; summary of the method: as §2
[12] = AUC in Sprague-Dawley rat at 30 mg/kg, po QD measured on day 1; assay type: ADME, organism-based; conditions: in vivo; summary of the method: as §2
Rattus norvegicus [13] = assay: Dose normalized AUC in Sprague-Dawley rat at 30 mg/kg, po QD measured on day 4; assay type: ADME, organism-based; conditions: in vivo; summary of the method: as §2
CYP1A1 [14] = assay: Induction of CYP1A1 mRNA expression in Sprague-Dawley rat hepatic microsomes at 30 mg/kg, po QD for 4 days relative to control; assay type: ADME, organism-based, Liver; conditions: read-out: FC
Summary of the method: (§4)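 Male CD rats (226–325 g, n = 3) were dosed by oral gavage once daily for 4 days as a 1% w/v aqueous methylcellulose suspension (3–6 mg/mL, 5 mL/kg). At the end of the study, a left lateral liver lobe section was placed in RNALater and homogenised in TRIzol. RNA was purified, DNase-treated and converted to cDNA, and Cyp1a1 was read on low-density TaqMan arrays.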

[15] = Lipophilicity, log D of the compound at pH 7.4; assay type: physicochemical; conditions: buffer
[16] = Cmax in Sprague-Dawley rat at 30 mg/kg, po QD measured on day 1; assay type: ADME, organism-based; parameters: dose 30 mg/kg, route oral; conditions: in vivo; summary of the method: as §2
Rattus norvegicus [17] = assay: Dose normalized AUC in Sprague-Dawley rat at 15 mg/kg, po QD measured on day 4; assay type: ADME, organism-based; conditions: in vivo; summary of the method: as §2
[18] = AUC in Sprague-Dawley rat at 15 mg/kg, po QD measured on day 4; assay type: ADME, organism-based; conditions: in vivo; summary of the method: as §2
CYP1A2 [19] = assay: Induction of CYP1A2 mRNA expression in Sprague-Dawley rat hepatic microsomes at 15 mg/kg, po QD for 4 days relative to control; assay type: ADME, organism-based, Liver; conditions: read-out: FC
[20] = AUC in Sprague-Dawley rat at 15 mg/kg, po QD measured on day 1; assay type: ADME, organism-based; conditions: in vivo; summary of the method: as §2
Rattus norvegicus [21] = assay: Dose normalized AUC in Sprague-Dawley rat at 15 mg/kg, po QD measured on day 1; assay type: ADME, organism-based; conditions: in vivo; summary of the method: as §2
CYP1A1 [22] = assay: Induction of CYP1A1 mRNA expression in Sprague-Dawley rat hepatic microsomes at 15 mg/kg, po QD for 4 days relative to control; assay type: ADME, organism-based, Liver; conditions: read-out: FC; summary of the method: as §4
[23] = Cmax in Sprague-Dawley rat at 15 mg/kg, po QD measured on day 4; assay type: ADME, organism-based; parameters: dose 15 mg/kg, route oral; conditions: in vivo; summary of the method: as §2
[24] = Cmax in Sprague-Dawley rat at 15 mg/kg, po QD measured on day 1; assay type: ADME, organism-based; parameters: dose 15 mg/kg, route oral; conditions: in vivo; summary of the method: as §2
[25] = Dissociation constant, pKa of the compound; assay type: physicochemical
[26] = AUC in Sprague-Dawley rat at 25 mg/kg, po QD measured on day 4; assay type: ADME, organism-based; conditions: in vivo; summary of the method: as §2
[27] = Blood clearance in CD rat at 1 mg/kg, iv; assay type: ADME, organism-based
Summary of the method: (§5)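 Male CD rats carried femoral vein (dosing) and jugular vein (sampling) cannulae and recovered at least 2 days. They received a 1 h iv infusion at 5 mL kg−1 h−1, target 1 mg/kg, at 0.2 mg/mL in DMSO/10% Kleptose in saline (≤5%:≥95%). pH was adjusted to 8.0 if needed and the solution filtered. Definitive studies used n = 3 in crossover; others used single animals.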

[28] = Cmax in Sprague-Dawley rat at 25 mg/kg, po QD measured on day 4; assay type: ADME, organism-based; parameters: dose 25 mg/kg, route oral; conditions: in vivo; summary of the method: as §2
[29] = Half life in CD rat at 1 mg/kg, iv; assay type: ADME, organism-based; conditions: in vivo; summary of the method: as §5
CYP1A1 [30] = assay: Induction of CYP1A1 mRNA expression in Sprague-Dawley rat hepatic microsomes at 25 mg/kg, po QD for 4 days relative to control; assay type: ADME, organism-based, Liver; conditions: read-out: FC; summary of the method: as §4
Rattus norvegicus [31] = assay: Dose normalized AUC in Sprague-Dawley rat at 25 mg/kg, po QD measured on day 1; assay type: ADME, organism-based; conditions: in vivo; summary of the method: as §2
[32] = Cmax in Sprague-Dawley rat at 25 mg/kg, po QD measured on day 1; assay type: ADME, organism-based; parameters: dose 25 mg/kg, route oral; conditions: in vivo; summary of the method: as §2
[33] = AUC in Sprague-Dawley rat at 25 mg/kg, po QD measured on day 1; assay type: ADME, organism-based; conditions: in vivo; summary of the method: as §2
[34] = Volume of distribution at steady state in CD rat at 1 mg/kg, iv; assay type: ADME, organism-based; conditions: in vivo, read-out: Vdss; summary of the method: as §3
Rattus norvegicus [35] = assay: Dose normalized AUC in Sprague-Dawley rat at 25 mg/kg, po QD measured on day 4; assay type: ADME, organism-based; conditions: in vivo; summary of the method: as §2
CYP1A2 [36] = assay: Induction of CYP1A2 mRNA expression in Sprague-Dawley rat hepatic microsomes at 25 mg/kg, po QD for 4 days relative to control; assay type: ADME, organism-based, Liver; conditions: read-out: FC

Row | SMILES | AUC/dose (Rattus norvegicus [7]) [kg·min/L] | AUC [8] [ng·h/mL] | bioavailability [9] [%] | fold induction at 96 h (CYP1A2 [10]) | Cmax [11] [ng/mL] | AUC [12] [ng·h/mL] | AUC/dose (Rattus norvegicus [13]) [kg·min/L] | fold induction at 96 h (CYP1A1 [14]) | logD [15] | Cmax [16] [ng/mL] | pKa [25] | also measured
1 | Cc1c(-c2noc(-c3ccc(OC(C)C)c(C#N)c3)n2)ccc2c1CCN(CCC(=O)O)C2 | – | – | – | – | – | – | – | – | – | – | – | fold induction at 10 µM (CYP1A2 [1]): 0.2; fold induction at 10 µM (CYP1A1 [2]): < 1; fold induction at 168 h (CYP1A2 [3]): 1; fold induction at 10 min, 5 µM (CYP1A2 [4]): 1.1; fold induction at 168 h (CYP1A1 [5]): 3; fold induction at 10 µM (CYP1A2 [6]): < 1
2 | CC(C)Oc1ccc(-c2nc(-c3ccc4c(c3)CCN(C(CO)CO)CC4)no2)cc1C#N | 48 | 23100 | 68 | 7.3 | 1380 | 23000 | 59 | 604 | 2.78 | 1600 | – | –
3 | Cc1c(-c2noc(-c3ccc(OC(C)C)c(C#N)c3)n2)ccc2c1OCCN(C(CO)CO)C2 | – | – | 69 | – | – | – | – | – | 2.86 | – | 6.3 | AUC [26]: 12600 ng·h/mL; clearance [27]: 54 mL/min/kg; Cmax [28]: 1140 ng/mL; half-life [29]: 1 h; fold induction at 96 h (CYP1A1 [30]): 40; AUC/dose (Rattus norvegicus [31]): 22 kg·min/L; Cmax [32]: 870 ng/mL; AUC [33]: 8840 ng·h/mL; Vd [34]: 4 L/kg; AUC/dose (Rattus norvegicus [35]): 30 kg·min/L; fold induction at 96 h (CYP1A2 [36]): 2
4 | Cc1c(-c2noc(-c3ccc(OC(C)C)c(C#N)c3)n2)ccc2c1CCN(C[C@H](O)CO)C2 | 9 | 3600 | – | 10 | 500 | 4440 | 9 | 64 | 2.7 | 770 | 7.7 | –

Further lines, with some results ahead:

Row | AUC/dose (Rattus norvegicus [7]) [kg·min/L] | AUC [8] [ng·h/mL] | bioavailability [9] [%] | fold induction at 96 h (CYP1A2 [10]) | Cmax [11] [ng/mL] | AUC [12] [ng·h/mL] | AUC/dose (Rattus norvegicus [13]) [kg·min/L] | fold induction at 96 h (CYP1A1 [14]) | logD [15] | Cmax [16] [ng/mL] | pKa [25] | SMILES | also measured
5 | 9 | 7640 | – | 1.5 | 790 | 4420 | 16 | 1.4 | 2.76 | 440 | – | Cc1c(-c2noc(-c3ccc(OC(C)C)c(C#N)c3)n2)ccc2c1CCN(C(CO)CO)C2 | –
6 | – | – | – | – | – | – | – | – | 2.58 | – | 7.3 | CC(C)Oc1ccc(-c2nc(-c3cccc4c3CCN(C(CO)CO)C4)no2)cc1C#N | AUC/dose (Rattus norvegicus [17]): 56 kg·min/L; AUC [18]: 13900 ng·h/mL; fold induction at 96 h (CYP1A2 [19]): 2; AUC [20]: 12100 ng·h/mL; AUC/dose (Rattus norvegicus [21]): 48 kg·min/L; fold induction at 96 h (CYP1A1 [22]): 1.6; Cmax [23]: 940 ng/mL; Cmax [24]: 900 ng/mL
